For assay [1], the target named is T1, 5-hydroxytryptamine receptor 3A (Cavia porcellus, UniProt O70212).
T1 sequence (O70212 whole entry): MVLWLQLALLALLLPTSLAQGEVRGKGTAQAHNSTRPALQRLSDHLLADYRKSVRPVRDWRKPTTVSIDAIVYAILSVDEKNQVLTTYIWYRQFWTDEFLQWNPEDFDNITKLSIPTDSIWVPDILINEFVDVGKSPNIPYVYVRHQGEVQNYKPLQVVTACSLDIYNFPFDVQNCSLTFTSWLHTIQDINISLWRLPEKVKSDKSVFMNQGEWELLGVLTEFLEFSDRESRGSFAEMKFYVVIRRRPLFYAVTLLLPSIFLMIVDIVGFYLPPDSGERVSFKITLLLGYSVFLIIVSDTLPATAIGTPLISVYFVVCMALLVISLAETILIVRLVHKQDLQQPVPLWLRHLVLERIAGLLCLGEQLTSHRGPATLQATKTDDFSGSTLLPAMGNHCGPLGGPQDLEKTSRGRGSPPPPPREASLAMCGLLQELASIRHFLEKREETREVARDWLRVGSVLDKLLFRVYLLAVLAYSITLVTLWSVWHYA
Briefly: Antagonist activity at 5-HT3 receptor in guinea pig ileum muscle. Format: functional, tissue-based. The following applies: read-out: pA2 (converted). A digest of the protocol: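 Longitudinal muscle myenteric plexus preparation from ileum of male Dunkin Hartley guinea pigs (350-400 g); antagonism measured against the 5-HT3 agonist 2-methyl-5-HT and expressed as pA2 by literature methods; mean of two separate experiments.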

For assay [2], the system named is Mus musculus. Put plainly: Antidepressant activity in mouse assessed as immobility time at 1 mg/kg, ip by forced swimming test. Format: functional. The following applies: route intraperitoneal.
In assay [3] the test system is Mus musculus. Briefly: Antipsychotic activity in Swiss Albino mouse assessed as spontaneous locomotor score at 1 mg/kg, ip measured for 10 mins by actophotometer. Type of assay: functional. The following applies: route intraperitoneal. A digest of the protocol: (§1)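 Swiss Albino mice (23 ± 2 g) given compound intraperitoneally in 10% PEG-400 in water; spontaneous locomotor activity counted in an actophotometer over 10 min as locomotor score; n = 8 per group, mean; one-way ANOVA with Dunnett's test versus vehicle-treated group.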

In assay [4] the test system is Mus musculus. Briefly: Antidepressant activity in Swiss Albino mouse assessed as immobility time at 0.5 mg/kg, ip by forced swimming test (reference value: 165.6 +/- 03.2 sec). Type of assay: functional. As to conditions: route intraperitoneal.
In assay [5] the test system is Mus musculus. Briefly: Antidepressant activity in Swiss Albino mouse assessed as immobility time at 2 mg/kg, ip by forced swimming test. Format: functional. As to conditions: route intraperitoneal.
Assay [6] relates to Mus musculus. Put plainly: Antipsychotic activity in Swiss Albino mouse assessed as spontaneous locomotor score at 0.5 mg/kg, ip measured for 10 mins by actophotometer. Type of assay: functional. The following applies: route intraperitoneal. Summed up: as §1
Assay [7] deals with Mus musculus. Put plainly: Antipsychotic activity in Swiss Albino mouse assessed as spontaneous locomotor score at 2 mg/kg, ip measured for 10 mins by actophotometer. Type of assay: functional. As to conditions: route intraperitoneal. A digest of the protocol: as §1

For `CCOc1nc2ccccc2nc1C(=O)N1CCN(c2ccccc2)CC1`, in assay [1], the Kb was 10000 nM. In the assay with Mus musculus [2], the Time is 134 s. Also, the Activity with Mus musculus [3] turned out to be 382 score.

Consider `CCOc1nc2ccccc2nc1C(=O)N1CCN(c2ccccc2OC)CC1`, for which the Kb in assay [1] was 100 nM. The Time with Mus musculus [2] is reported as 113.3 s; in the assay with Mus musculus [4], 115.3 s; in the assay on Mus musculus [5], 122 s. Also, the Activity in the assay with Mus musculus [3] came to 360 score; in the assay with Mus musculus [6], 351 score; in the assay on Mus musculus [7], 366 score.

For the compound `CCOc1nc2ccccc2nc1C(=O)N1CCN(c2ccc(OC)cc2)CC1`, in assay [1], the Kb was 158 nM. Further, the Time is reported as 114.6 s in the assay with Mus musculus [2], 159 s with Mus musculus [4] and 121.6 s in the assay with Mus musculus [5]. In addition, the Activity is 356 score in the assay on Mus musculus [3], 352 score with Mus musculus [6] and 361 score in the assay with Mus musculus [7].

With `CCOc1nc2ccccc2nc1C(=O)N1CCN(c2ccc(Cl)cc2)CC1`, in assay [1], the Kb was 1000 nM. The Time in the assay with Mus musculus [2] was determined as 146.6 s. Moreover, the Activity with Mus musculus [3] was found to be 364 score.

Take `CCOc1nc2ccccc2nc1C(=O)N1CCN(c2cccc(Cl)c2)CC1`: in assay [1], the Kb was 251 nM. For the same compound, the values for the Time in the assay with Mus musculus [2], in the assay with Mus musculus [4] and in the assay with Mus musculus [5] were 110.6 s, 83.6 s and 76.6 s, respectively. Further, the Activity is 352 score with Mus musculus [3], 361 score with Mus musculus [6] and 358 score in the assay with Mus musculus [7].

Turning to `CCOc1nc2ccccc2nc1C(=O)N1CCN(c2cccc(C(F)(F)F)c2)CC1`, the Kb in assay [1] is 7940 nM. The Time with Mus musculus [2] is 148 s. Moreover, the Activity in the assay with Mus musculus [3] was 356 score.

Consider `CCOc1nc2ccccc2nc1C(=O)Nc1cccnc1`, for which, in assay [1], the Kb was 15800 nM. Further, in the assay on Mus musculus [2], the Time is 144 s. In addition, the Activity with Mus musculus [3] is 365 score.

For `CCOc1nc2ccccc2nc1C(=O)N1CCN(Cc2ccccc2)CC1`, the Kb in assay [1] is 25100 nM. Also, the Time with Mus musculus [2] is 160 s. Further, the Activity in the assay with Mus musculus [3] is 366 score.

`CCOc1nc2ccccc2nc1C(=O)N1CCN(C)CC1`: the Kb in assay [1] is 20 nM. Further, the results for the Time in the assay with Mus musculus [2], in the assay with Mus musculus [4] and with Mus musculus [5] were 94 s, 125 s and 130 s, respectively. Also, the results for the Activity in the assay on Mus musculus [3], with Mus musculus [6] and in the assay with Mus musculus [7] were 350 score, 353 score and 356 score, respectively.

Regarding `CCOc1nc2ccccc2nc1C(=O)N1CCN(CC)CC1`, in assay [1], the Kb is 31.6 nM. Moreover, the Time was determined as 98 s with Mus musculus [2], 159.3 s with Mus musculus [4] and 128 s in the assay with Mus musculus [5]. Further, the Activity in the assay on Mus musculus [3] stood at 360 score; in the assay on Mus musculus [6], 349 score; in the assay on Mus musculus [7] it was 352 score.

Consider `C=CCN1CCN(C(=O)c2nc3ccccc3nc2OCC)CC1`, for which the Kb in assay [1] is 158 nM. Also, the Time in the assay on Mus musculus [2] is listed as 127 s; in the assay on Mus musculus [4] it was 152 s; with Mus musculus [5], 118 s. For the same compound, the Activity came out at 360 score with Mus musculus [3], 345 score in the assay with Mus musculus [6] and 352 score in the assay with Mus musculus [7].

As for `CCOc1nc2ccccc2nc1C(=O)NCCN(C)C`, the Kb in assay [1] is 126 nM. Moreover, the Time with Mus musculus [2] is recorded as 117.7 s; with Mus musculus [4], 133.6 s; with Mus musculus [5] it was 96 s. For the same compound, the Activity in the assay on Mus musculus [3] is 349 score; in the assay on Mus musculus [6], 345 score; with Mus musculus [7], 343 score.

`CCOc1nc2ccccc2nc1C(=O)NCCN(CC)CC`: in assay [1], the Kb is 20000 nM. Moreover, the Time in the assay on Mus musculus [2] stood at 162 s. In addition, the Activity with Mus musculus [3] is 362 score.

Regarding `CCOc1nc2ccccc2nc1C(=O)NCCc1c[nH]c2ccccc12`, in assay [1], the Kb was 63.1 nM. The figures for the Time with Mus musculus [2], in the assay on Mus musculus [4] and with Mus musculus [5] were 104 s, 150.3 s and 79.3 s, respectively. Further, the values for the Activity in the assay with Mus musculus [3], in the assay on Mus musculus [6] and in the assay on Mus musculus [7] were 350 score, 366 score and 355 score, respectively.

Regarding `CCOc1nc2ccccc2nc1C(=O)Nc1ccc(N(CC)CC)cc1`, in assay [1], the Kb is 10000 nM. In addition, in the assay with Mus musculus [2], the Time is 145 s. Further, in the assay with Mus musculus [3], the Activity stood at 374 score.

In the case of `Cc1nccn1CC1CCc2c(c3ccccc3n2C)C1=O` (stereo not drawn) [ONDANSETRON], the Time is 100.4 s in the assay with Mus musculus [2], 130.2 s in the assay with Mus musculus [4] and 95.1 s in the assay with Mus musculus [5]. Also, the values for the Activity in the assay with Mus musculus [3], with Mus musculus [6] and in the assay on Mus musculus [7] were 388 score, 368 score and 400 score, respectively.
